Screening results (PubChem)
An excerpt weighted towards active compounds, which were near 2% of everything screened.
PvdQ acylase: blocks Pseudomonas aeruginosa PvdQ acylase activity. inhibition, % at 10 µM. purified PvdQ acylase, fluorescence plate reader. 0.063% of 340,000 active. AID 488965; in the data active means inhibition above about 30%, passing the limit was not always enough
ATG4B inh: blocks human ATG4B protease cleavage of LC3 substrate; Q9Y4P1; ATG4B cleavage of LC3-PLA2, NBD-HPC fluorescence, 1 h; inhibition, % at 8.33 µM; 0.51% of 340,000 active; AID 504462; in the data active means inhibition above about 40%
VIM-2 inhibitor: blocks Pseudomonas aeruginosa VIM-2 metallo-beta-lactamase. purified VIM-2, nitrocefin hydrolysis, epi-absorbance fluorescence. AID 1527. inhibition, % at 5.6 µM. 0.89% of 290,000 active;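 active means inhibition above the mean of all tested compounds plus 3 SD, cutoff set per screening run, cut at about 7.5% in these data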;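 further: red hydrolysis product quenches plate fluorescence so inhibitors raise well fluorescence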
MIN6 prolif: MIN6 beta-cell proliferation induction. MIN6 cells proliferation, ATPlite luminescence, 48 h; cells starved in 0.2% serum; 100% = growth in 10% serum. proliferation, % at 10 µM. 0.29% of 330,000 active;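 active means compounds whose signal lies at least 3.5 SD above the mean of all wells on their plate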
IMP-1 inh-1: inhibitors of Pseudomonas aeruginosa IMP-1 metallo-beta-lactamase; purified IMP-1, nitrocefin hydrolysis, epi-absorbance fluorescence; inhibition, % at 5.6 µM; 0.45% of 290,000 active;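 active means inhibition above the mean plus 3 SD of all compounds in the same screening run, cut at about 4.5% in these data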
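System: purified IMP-1 / Input: IMP-1 dispensed at 0.2 nM / Medium: 50 mM HEPES pH 7.1, 50 µM ZnSO4, 0.05% Brij 35 / Timing: 15 min enzyme–compound preincubation, then 25 min nitrocefin reaction, 25 °C / Technique: plate fluorescence quenching by hydrolysis product, ex 480/em 530 nm / Repeats: singlicate testing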
HKDC1 inh: inhibitors of human hexokinase HKDC1; inhibition, % at 20 µM; Q2TB90; recombinant HKDC1, G6PDH/diaphorase resazurin coupled fluorescence; AID 493160; 0.16% of 340,000 active;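 active means inhibition above about 35% when tested at 20 µM, limit read from the data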
Target sequence (Q2TB90 whole entry, looked up): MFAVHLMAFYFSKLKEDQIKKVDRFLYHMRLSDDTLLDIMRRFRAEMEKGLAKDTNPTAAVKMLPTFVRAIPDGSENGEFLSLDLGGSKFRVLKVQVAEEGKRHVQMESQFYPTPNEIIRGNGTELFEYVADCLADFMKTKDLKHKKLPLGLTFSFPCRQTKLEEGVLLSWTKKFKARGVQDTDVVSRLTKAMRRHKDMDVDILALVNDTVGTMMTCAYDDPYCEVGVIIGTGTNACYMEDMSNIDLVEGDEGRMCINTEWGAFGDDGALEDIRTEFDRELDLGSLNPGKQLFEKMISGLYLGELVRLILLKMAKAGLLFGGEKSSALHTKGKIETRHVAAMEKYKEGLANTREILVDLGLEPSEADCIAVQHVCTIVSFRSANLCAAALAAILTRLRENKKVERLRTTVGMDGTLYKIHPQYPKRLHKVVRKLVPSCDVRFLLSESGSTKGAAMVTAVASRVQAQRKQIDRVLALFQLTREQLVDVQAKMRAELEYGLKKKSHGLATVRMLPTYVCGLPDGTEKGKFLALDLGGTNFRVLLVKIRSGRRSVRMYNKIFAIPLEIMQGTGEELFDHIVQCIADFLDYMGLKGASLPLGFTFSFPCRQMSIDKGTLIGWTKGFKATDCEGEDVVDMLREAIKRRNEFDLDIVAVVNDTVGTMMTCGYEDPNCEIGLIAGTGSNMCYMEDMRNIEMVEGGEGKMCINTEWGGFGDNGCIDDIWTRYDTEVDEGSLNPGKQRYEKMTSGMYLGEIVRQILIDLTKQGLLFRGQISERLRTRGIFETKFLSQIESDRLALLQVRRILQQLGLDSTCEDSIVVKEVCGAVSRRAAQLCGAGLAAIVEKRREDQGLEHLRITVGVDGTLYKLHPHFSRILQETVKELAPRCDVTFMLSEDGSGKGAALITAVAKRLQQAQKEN
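test system = in-house recombinant HK5 (HKDC1) enzyme | amount = HKDC1 at 5 µg/mL | control set = DMSO-enzyme wells negative, buffer-substituted wells positive | compound = one dose of 20 µM, 1% DMSO | schedule = reaction time 90 min, room temperature, protected from light | technique = resorufin fluorescence at 613 nm | reagent = glucose with 1 mM ATP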
IMP-1 inh-2: selectivity counter-screen for VIM-2 inhibitors: IMP-1 metallo-beta-lactamase inhibitors; shares compounds with VIM-2 inhibitor; AID 1856; purified IMP-1, nitrocefin hydrolysis, epi-absorbance fluorescence; 1,300 tested, under 10 active; inhibition, % at 5.6 µM; call rule not given here
VIM-2 FRET inh: inhibits VIM-2 in FRET assay to exclude epi-absorbance artifacts | shares compounds with VIM-2 inhibitor | purified VIM-2, CCF2 FRET substrate hydrolysis | 23% of 1,300 active | inhibition, % at 5.6 µM | AID 1857;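 active means inhibition above the mean of all tested compounds plus 3 SD, cut at about 19% in these data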
TEM-1 inh: selectivity counter-screen for VIM-2 inhibitors: E. coli TEM-1 inhibitors | AID 1866 | 3% of 1,300 active | Purified TEM-1, nitrocefin hydrolysis, epi-absorbance fluorescence | inhibition, % at 5.6 µM | shares compounds with VIM-2 inhibitor;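 active means inhibition above that campaign's mean inhibition plus 3 SD, cut at about 0.46% in these data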
VIM-2 confirm 2: confirmation of P. aeruginosa VIM-2 metallo-beta-lactamase inhibitors; shares compounds with VIM-2 inhibitor; purified VIM-2, nitrocefin hydrolysis, epi-absorbance; inhibition, % at 5.6 µM; 96% of 1,300 active;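 active means inhibition of the VIM-2 beta-lactamase enzyme above about 11% from the earlier first-round screen, limit read from the data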
Hits are given with their value; n = inactive; x = not tested or not shown.

SMILES	PvdQ acylase	ATG4B inh	VIM-2 inhibitor	MIN6 prolif	IMP-1 inh-1	HKDC1 inh	IMP-1 inh-2	VIM-2 FRET inh	TEM-1 inh	VIM-2 confirm 2
COc1ccccc1NC(=O)CN1CCN(c2ccccc2F)CC1	n	n	n	n	n	n	x	x	x	x
Cc1nn(CCc2n[nH]c(=S)n2-c2cccc(Cl)c2)c(C)c1[N+](=O)[O-]	n	n	17	n	n	n	n	48	n	30
CC(=O)c1c(C)n(-c2ccc(Cl)cc2)c2ccc(O)cc12	n	n	14.3	n	n	n	n	24.1	n	16.3
CCCc1cc(NCCCn2ccnc2)n2nc(C)c(-c3ccccc3)c2n1	n	n	26	n	n	n	n	n	n	47
COc1ccc(NC(=O)c2cccc(S(=O)(=O)NCc3ccccc3)c2)cc1S(N)(=O)=O	n	n	x	n	x	n	x	x	x	x
C=C1CCN([C@@H](CC(C)C)C(=O)O)S(=O)(=O)c2ccccc21	n	n	x	n	x	n	x	x	x	x
CCCCc1nc(SCC(=O)N2CCCC2)c2c(=O)n(C)c(=O)n(C)c2n1	n	n	n	n	n	n	x	x	x	x
Cc1cccc(NC(=O)CSc2nccn2Cc2ccco2)c1	n	n	n	n	n	n	x	x	x	x
O=c1c2cc(Cl)ccc2[nH]c(=S)n1Cc1ccco1	n	n	n	n	n	n	x	x	x	x
FC(F)Sc1ccc(N=C2NN=C(c3ccc4c(c3)OCCO4)CS2)cc1	n	n	n	n	n	n	x	x	x	x
CC(=C/c1ccccc1)/C=N/n1c(C)n[nH]c1=S	n	n	33.0	n	n	n	n	61.5	n	42.1
C[N+]1(CC(=O)NNc2c3ccccc3nc3ccccc23)CCOCC1	x	x	21	n	n	x	n	n	n	33
CN(CCO)c1cc(N(C)CCO)c([N+](=O)[O-])cc1[N+](=O)[O-]	n	n	n	n	n	n	x	x	x	x
CN(CCO)c1ccc(-c2nn(C)c(=O)c3ccccc23)cc1[N+](=O)[O-]	n	n	17	n	n	n	n	n	n	41
COc1ccc(N(CC(=O)NCc2ccccc2OC)S(=O)(=O)c2ccccc2)cc1	n	n	n	n	n	n	x	x	x	x
O=c1nc(Nc2ccccc2)sc2ccc([N+](=O)[O-])cc12	n	n	n	n	n	n	x	x	x	x
O=C(O)Cn1cccc1C(=O)c1ccccc1	n	n	33	n	n	n	n	49	n	30
CCn1c2ccc(C)cc2c2nnc(SCCN3CCCCC3)nc21	n	n	26.4	n	n	n	n	n	n	34.8
c1ccc2c(c1)oc1c(Nc3ccc(CN4CCOCC4)cc3)ncnc12	n	n	15	n	n	n	n	n	n	25
O=C(NCc1ccc(N2CCCC2=O)cc1)c1cc(COc2c(F)cccc2F)on1	n	n	n	n	n	n	x	x	x	x
O=C(NCc1ccccn1)C1CC(c2ccccc2O)=NO1 (stereo not drawn)	n	n	n	n	n	n	x	x	x	x
CCc1cc(=O)oc2c3c(cc(OCC(=O)NCc4ccncc4)c12)OC(C)(C)CC3	n	n	15.5	n	n	n	n	n	n	27.2
COc1ccc2nc3cc(Cl)ccc3c(Nc3cc(CN4CCCC4)c(O)c(CN4CCCC4)c3)c2n1	x	x	21	n	n	x	n	n	n	33
Cc1sc2nc(CSc3ccccc3)nc(N3CCN(C)CC3)c2c1C	n	n	n	n	n	n	x	x	x	x
CC(C)c1cc(N2CCN(C(=O)c3ccco3)CC2)n2c(nc3ccccc32)c1C#N	n	n	15	n	n	n	n	n	n	32
SMILES	PvdQ acylase	ATG4B inh	VIM-2 inhibitor	MIN6 prolif	IMP-1 inh-1	HKDC1 inh	IMP-1 inh-2	VIM-2 FRET inh	TEM-1 inh	VIM-2 confirm 2
COc1cccc(CSc2ccc(S(=O)(=O)N3CCOCC3)cc2C(=O)NCC2CCCO2)c1OC (stereo not drawn)	n	n	n	n	n	n	x	x	x	x
CC(/C=N/n1c(-c2cccnc2)n[nH]c1=S)=C\c1ccccc1	n	n	n	n	n	n	x	x	x	x
CN1CCN(c2ccc(NC(=O)c3ccc4c(c3)OCO4)cc2)CC1	n	n	18	n	n	n	n	n	n	31
CCC1CCCCN1CCCNC(=O)c1cc2c(=O)oc3ccc(C)cc3c2s1 (stereo not drawn)	n	n	12	n	n	n	n	n	n	17
COc1ccccc1CCNC(C)CCc1ccc(O)cc1 (stereo not drawn)	n	n	n	n	n	n	x	x	x	x
COc1ccc(N(CC(=O)Nc2cc([N+](=O)[O-])ccc2C)S(C)(=O)=O)cc1OC	n	n	n	n	n	n	x	x	x	x
N#Cc1nc(-c2ccco2)oc1NCCCn1ccnc1	n	n	26	n	n	n	n	n	n	44
COc1ccc(OC)c(/C=N/NC(=O)CC2C(=O)NN=C2C)c1 (stereo not drawn)	n	n	29	n	n	n	n	63	n	46
Cc1cc(C)c2c(c1)c1nnc(SCCN3CCOCC3)nc1n2C	n	n	23.4	n	n	n	n	n	n	30.7
Cc1ccc2nc(C)c(C)nc2c1N	n	n	20	n	n	n	n	n	n	31
Cc1nnc2c(SC(C)C)nc3ccccc3n12	n	n	13.5	n	n	n	n	n	n	22.3
CCOC(=O)N=S(N)(=O)c1ccc(Cl)cc1 (stereo not drawn)	n	n	15	n	n	n	n	32	n	26
CC(=O)Nc1nc2nc(-c3ccccc3)cc(-c3ccccc3)n2n1	n	n	n	n	n	n	x	x	x	x
CN(/N=C/c1cc([N+](=O)[O-])ccc1O)c1ccccc1	n	n	n	n	n	n	x	x	x	x
Cc1c(-c2cc[n+]([O-])cc2)oc2ccc(Br)cc2c1=O	x	x	n	n	n	x	x	x	x	x
O=C(COc1ccc2c3c(c(=O)oc2c1)CCC3)Nc1ccc(CN2CCOCC2)cc1	n	n	17.6	n	n	n	n	n	n	26.6
COC(=O)c1cc(NC(=O)C2(S(=O)(=O)c3ccc(C)cc3)CC2)cc(C(=O)OC)c1	n	n	n	n	n	n	x	x	x	x
COc1ccc(COC(=O)CCc2c[nH]c3ccccc23)cc1F	n	n	n	n	n	n	x	x	x	x
O=C(CSc1nnc(-c2cccs2)n1CC1CCCO1)c1cc2ccccc2o1 (stereo not drawn)	n	n	14	n	n	n	n	31	n	17
c1ccc(CN2CCC(Nc3nc(-c4cccs4)nc4ccccc34)CC2)cc1	n	n	n	n	n	n	x	x	x	x
CCn1c(-c2nn(C)cc2Cl)n[nH]c1=S	n	n	n	n	n	n	x	x	x	x
